Screening results (PubChem)
In the library only some 0.94% were active in any assay of this set; here they are far more common.
PKA-R1A activ = activates the PKA-R1A holoenzyme complex | P00514+P68181 | PKA-R1A dissociation, Cy5-IP20 fluorescence polarization; scaled: DMSO 0%, 113 µM cGMP 100% | activation, % at 11.4 µM | 340,000 tested, 0.083% active | AID 504707;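 active = percent activation above the mean of all tested compounds plus 3 SD, cut at about 19% in these data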;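 note: higher means more PKAc released from R1A so a rise in polarization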
UCH37 DUB inh = inhibitors of human deubiquitinating enzyme UCH37; purified proteasome/UCH37, Ub-AMC cleavage fluorescence; AID 588478; Q9Y5K5; inhibition, % (test concentration not listed); 330,000 tested, 0.33% active;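 active = mean inhibition over replicate wells above about 20%, limit read from the data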;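 note: 0% = compound-free wells with enzyme and 100% = wells lacking proteasome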
Target sequence (Q9Y5K5 whole entry, looked up): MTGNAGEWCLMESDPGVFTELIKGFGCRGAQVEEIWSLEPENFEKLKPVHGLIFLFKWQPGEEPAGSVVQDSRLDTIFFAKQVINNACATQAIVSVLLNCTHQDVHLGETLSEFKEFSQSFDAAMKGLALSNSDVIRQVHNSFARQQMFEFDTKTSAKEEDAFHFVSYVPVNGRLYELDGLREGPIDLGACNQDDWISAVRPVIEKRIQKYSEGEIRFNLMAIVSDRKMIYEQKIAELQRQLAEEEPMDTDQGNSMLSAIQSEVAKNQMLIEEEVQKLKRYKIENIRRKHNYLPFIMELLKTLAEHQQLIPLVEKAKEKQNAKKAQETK
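assay system = human UCH37 enzyme supplied as purified proteasome complex | amount = proteasome at 0.15 nM in the dispensed enzyme solution | schedule = 30 min compound-proteasome preincubation then 25 min substrate reaction, room temperature | measured by = fluorescence, ex 355 nm, em 460 nm | benchmarks = no-proteasome wells (full inhibition) and compound-free wells (no inhibition)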
aDG glyco act = alpha-DG glycosylation activation. Pro5-aDG cells, alpha-DG glycosylation AlphaScreen (IIH6); 0% Pro5, 100% B10-LARGE cell signal. activation, % at 10 µM. 360,000 tested, 0.22% active;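 active = activation of at least 8% versus controls, or a plate z-score of at least 8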;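 note: Pro5 are CHO cells carrying HIG-tagged alpha-DG that lacks glycosylation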
CTSL1 counter = counter-screen for PFM18AAP inhibitors: inhibitors of F. hepatica cathepsin L1. recombinant F. hepatica cathepsin L1, Z-Leu-Arg-MCA fluorescence. inhibition, % at 5.96 µM. 300,000 tested, 0.49% active. AID 1906;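 active = inhibition above the mean of all tested compounds plus 3 SD, set per screening campaign, cut at about 17% in these data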;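 note: 0% = plate median of test compound wells and 100% = 1 µM Z-Phe-Ala-diazomethylketone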
PKA-R2B act = activators of human PKA-R2B complex; P22694+P31323; AID 504700; activation, % at 11.4 µM; PKA-R2B holoenzyme dissociation, Cy5-IP20 fluorescence polarization; R2B truncated from residue 108, S112A mutant; 0% DMSO only, 100% 113 µM cGMP; 340,000 tested, 0.079% active;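 active = activation above a cutoff set at the mean over all compounds plus 3 SD, cut at about 18% in these data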;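 note: higher means more holoenzyme dissociation and a rise in polarization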
UCH37 reconfirm = UCH37 Ub-AMC cleavage inhibition, confirmed; shares compounds with UCH37 DUB inh; Proteasome-bound UCH37, Ub-AMC cleavage fluorescence; inhibition, % at 20 µM; 480 tested, 27% active; AID 624100;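 active = average inhibition over replicates above about 50%, so the earlier screening hit is confirmed, limit read from the data; inactive = the rest, counted as false positives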;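 note: based on cleavage rate fitted by regression over a 30 min kinetic read; 0% = proteasome plus Ub-AMC and 100% = Ub-AMC without proteasome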
aDG glyco conf = confirmation of alpha dystroglycan glycosylation activators. 600 tested, 17% active. shares compounds with aDG glyco act. activation, % at 10 µM (by protocol). Pro5-aDG cells, alpha-DG glycosylation, IIH6 AlphaLISA; scaled to LARGE-overexpressing B10 cells as 100%;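 active = activation of at least 7% in one or more replicates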;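 note: cells exposed to compound for two days before detection; 0% = DMSO-treated Pro5 cells and 100% = DMSO-treated B10-LARGE cells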
An asterisk follows results filed as active; nt = not tested or not shown.

SMILES	PKA-R1A activ	UCH37 DUB inh	aDG glyco act	CTSL1 counter	PKA-R2B act	UCH37 reconfirm	others
ON=C1/C(=C\c2ccccc2)N2CCC1CC2	nt	2.9	nt	nt	nt	nt
COC(=O)C1=C(c2ccc3ccccc3c2)C[C@@H]2CC[C@H]1N2C(=O)N1CCOCC1	-10.3	0.4	-0.2	nt	0.3	nt
COC(=O)C1=C(c2ccc(C(C)=O)cc2)C[C@@H]2CC[C@H]1N2C(=O)NC1CCCCC1	-1.2	0.1	7.3*	nt	0.5	nt	aDG glyco conf=-0.9
O=C1NC(=O)C(Nc2ccc(Cl)c(Cl)c2)C(=O)N1	-0.2	58.5*	0.2	nt	-1.1	-1.9
COC(=O)C1C(O)C(C)C(O)C(C)C=CC=C(C)C(=O)Nc2c(C)c(OC(C)=O)c3c(c2O)C(=O)C(C)=C2OCOC(=C23)C(C)=CC(C)(O)C(O)C(C)C1O (configuration not stated)	nt	15.7	nt	nt	nt	nt
CCC1(c2ccc(N)cc2)CCC(=O)NC1=O (configuration not stated)	3.5	0.8	11.8*	-0.9	6.5	nt	aDG glyco conf=-1.0
Cn1c(O)c(C(=O)c2ccccc2)c(=O)n(C)c1=O	1.3	42.1*	-0.1	-1.6	-12.5	7.2
CC1CCC2[C@@H](C)C(=O)OC3O[C@]4(C)CCC1C32OO4 (some centres not stated)	-4.4	6.0	2.6*	0.1	1.1	nt	aDG glyco conf=-0.2
Cc1ccc2c(c1)CC1(CN2C)C(=O)NC(=O)N(CCC2=CCCCC2)C1=O (configuration not stated)	0.8	35.4*	-0.1	-0.5	-4.0	20.2
CN1CCN(c2ccc([N+](=O)[O-])c3no[n+]([O-])c23)CC1	-0.9	41.8*	-0.2	17.5*	-11.7	29.4
COC(=O)C1=C(c2cccc(C#N)c2)C[C@@H]2CC[C@H]1N2C(=O)NCCOc1ccccc1Cl	-8.0	46.1*	0.1	nt	4.0	7.4
CN1/C(=C\C=C2C(=O)NC(=O)NC2=O)C(C)(C)c2ccccc21	0.0	39.1*	0.1	20.1*	4.6	6.3
O=C1NC(=O)N(CCNc2ncc(C(F)(F)F)cc2Cl)C(=O)C1C=NOCc1c(F)cccc1Cl (configuration not stated)	nt	-2.6	nt	nt	nt	nt
CNC(=S)NN=C1C2CN3CCN(C2)CC1(c1ccccc1)C3	nt	2.9	nt	nt	nt	nt
COc1ccc(C=NN=C(N)N)cc1	nt	1.9	nt	nt	nt	nt
CC(C)CC(=NO)c1cn(C)c2ccccc12	nt	3.9	nt	nt	nt	nt
C=C(C)C(Cc1c(OC)ccc(C(=O)/C=C/c2ccc(O)cc2)c1O)OO (configuration not stated)	-11.1	48.6*	-0.6	nt	3.0	19.1
O=C(Nc1ccc(Cl)c(Cl)c1)c1ccco1	-7.4	-0.6	-0.1	-0.3	3.2	nt
CN(C)C(=O)Oc1c(Cl)cc(Cl)c2cccnc12	3.7	2.1	-0.1	0.6	-0.8	nt
C[C@]12CCC3C(CCC4=CC(=NOCC(=O)NC(CCC(N)=O)C(=O)O)CC[C@@]43C)C1CCC2O (some centres not stated)	nt	2.3	nt	nt	nt	nt
CN(C)c1ccc(/C=C2/C(=NO)C3CCN2CC3)cc1	nt	8.8	nt	nt	nt	nt
CC(C)(C)N1C(=O)NC(=O)/C(=C\c2ccc3c(c2)CCN3CCCCl)C1=O	-4.2	63.6*	-0.1	0.8	-8.4	0.6
Cc1nc2c(=O)n(C)c(=O)nc-2n(C)n1	1.0	99.9*	-0.3	112.3*	13.7	100.4*
COc1ccccc1CC1C(=NO)C2CCN1CC2 (configuration not stated)	nt	2.8	nt	nt	nt	nt
O=C1NC(=S)N(c2ccc(F)cc2)C(=O)/C1=C/c1ccco1	nt	nt	nt	1.7	nt	nt
CCCNC(=O)Cn1cnc2sc(C(=O)N3CCC4(CC3)OCCO4)c(C)c2c1=O	-8.1	4.4	13.6*	-0.1	5.1	nt	aDG glyco conf=-0.2
